Compound activity as filed in PubChem BioAssay.
PLK1 PBD inh: Plk1 (human) PBD binding inhibition. 97,000 compounds, 0.13% hits. P53350. Plk1 PBD phosphopeptide binding, fluorescence polarization. inhibition, %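 (tested at about 20 µM)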; in the data active = inhibition above about 34%, passing the limit was not always enough
HePTP inhibitor: inhibitors of human HePTP phosphatase | P35236 | recombinant HePTP phosphatase activity, OD absorbance | inhibition, % at 20 µM | 110,000 compounds, 0.64% hits | AID 521; in the data active = inhibition above about 50%
HEK293 NFkB inh: lowers PMA/ionomycin-induced NF-kB signal in HEK293 cells. inhibition, % at 3 µM. HEK-293 NF-kB luciferase reporter, luminescence. 62,000 compounds, 0.21% hits. AID 465;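 active = inhibition above the mean of all tested compounds plus 3 SD, cut at about 40% in these data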
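Signal: luciferase luminescence; Material: HEK-293 cells with stable firefly luciferase reporter driven by four HIV NF-kB elements; Probe or stimulus: PMA with ionomycin; Replication: tested once; Times: 1 h compound pretreatment, then 16 h stimulation at 37 °C, 5% CO2; Benchmarks: DMSO and 10 µM reference inhibitor; Evaluation: per-plate % inhibition versus controls.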
AP complement: orthogonal test for alternative complement pathway inhibitors; Human serum alternative complement pathway, LPS-coated ELISA, C3 deposition; tested in compound mixtures; inhibition, % at 5 µM; 62,000 compounds, 0.08% hits; AID 1235;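 active = inhibition above 30% in each of the two pooled mixtures holding the compound, so the lower value exceeds 30%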
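Medium: diluted human serum in Mg2+-EGTA GVB++. Assay system: human serum complement alternative pathway, C3 deposition onto LPS. Also added: Plate-bound LPS. Technique: Anti-C3 ELISA, OD 450 nm. Measure: percent inhibition. Incubation: 1 h at 37 °C. Dosing: 5 µM each compound, pools of ten, 50 µM per pool.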
PLK1 kinase inh: PLK1 (human) kinase inhibition; P53350; recombinant PLK1 kinase, TR-FRET peptide phosphorylation; AID 619; 97,000 compounds, 0.53% hits; inhibition, % at 10 µM;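 active = inhibition of 50% or more in the single-concentration screen; inactive = inhibition below 50%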
Pyk2 oligo antag: Pyk2 (human) oligomerization antagonism | Q14289 | Q293 cells, Pyk2 FERM NanoBiT luminescence; hits give low values | z-score (the deposit names both 25 µM and 10 µM) | 99,000 compounds, 0.83% hits;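 active = Z-score of -3 or lower, scaled per plate to the spread of control and sample wells; inactive = z-score above -3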;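 also: negative z-score means lost luminescence so less FERM oligomerization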
Target sequence (Q14289 whole entry, looked up): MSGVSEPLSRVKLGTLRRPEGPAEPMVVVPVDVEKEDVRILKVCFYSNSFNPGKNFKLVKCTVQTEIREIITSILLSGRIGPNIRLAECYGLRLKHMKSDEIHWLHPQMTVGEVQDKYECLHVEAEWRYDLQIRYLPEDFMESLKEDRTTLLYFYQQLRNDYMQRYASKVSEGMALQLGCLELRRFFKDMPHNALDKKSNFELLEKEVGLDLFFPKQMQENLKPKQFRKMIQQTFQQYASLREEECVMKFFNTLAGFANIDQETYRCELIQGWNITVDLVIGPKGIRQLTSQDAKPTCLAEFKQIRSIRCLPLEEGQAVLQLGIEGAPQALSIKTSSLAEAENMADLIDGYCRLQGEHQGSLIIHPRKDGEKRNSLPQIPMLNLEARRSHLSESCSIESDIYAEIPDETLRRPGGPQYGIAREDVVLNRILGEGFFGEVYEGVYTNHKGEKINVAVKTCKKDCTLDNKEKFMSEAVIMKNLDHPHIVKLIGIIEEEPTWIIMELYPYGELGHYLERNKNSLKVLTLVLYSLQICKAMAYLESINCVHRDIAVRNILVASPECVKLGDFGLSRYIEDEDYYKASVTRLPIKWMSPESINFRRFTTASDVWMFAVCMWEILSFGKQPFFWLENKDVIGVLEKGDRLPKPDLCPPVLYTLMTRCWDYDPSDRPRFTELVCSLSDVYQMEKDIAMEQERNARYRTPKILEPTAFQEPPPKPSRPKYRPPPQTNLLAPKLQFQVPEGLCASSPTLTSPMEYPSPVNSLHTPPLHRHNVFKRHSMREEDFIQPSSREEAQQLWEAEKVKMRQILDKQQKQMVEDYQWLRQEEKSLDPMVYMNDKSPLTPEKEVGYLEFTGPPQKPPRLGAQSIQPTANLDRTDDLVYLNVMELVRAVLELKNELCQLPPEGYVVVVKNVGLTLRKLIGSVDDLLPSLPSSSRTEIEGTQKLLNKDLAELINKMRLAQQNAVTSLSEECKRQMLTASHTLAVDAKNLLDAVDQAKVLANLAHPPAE
Numbers stand for hits; - = inactive; . = no result given. An excerpt weighted towards active compounds, which were near 1.5% of everything screened.

SMILES | PLK1 PBD inh | HePTP inhibitor | HEK293 NFkB inh | AP complement | PLK1 kinase inh | Pyk2 oligo antag
C/C(=N\NC(=O)c1cc(C2CC2)[nH]n1)c1ccc(Cl)cc1 | . | - | . | . | . | .
O=c1[nH]c(SCc2ccccc2)nc2sc3c(c12)CCc1ccccc1-3 | . | - | . | . | . | .
CCC(C)NC(=O)CSc1nc2n[nH]c(C)c2c(=N)n1-c1ccc(OC)cc1 (centres undefined) | - | - | - | - | - | -
O=C1c2ccccc2C(=O)N1CC1c2ccccc2CCN1C(=O)C1CCCCC1 (centres undefined) | - | . | . | . | - | -
O=C(Nc1nnc(-c2cccs2)o1)c1cccc(C(F)(F)F)c1 | - | - | - | - | 61 | .
COc1cccc(NC(=O)N2CCC(C(N)=O)(N3CCCCC3)CC2)c1 | - | - | - | - | 66 | -
Cc1ccc(OCCCNC(C)(C)C)c(C)c1 | . | - | . | . | . | .
CC(C)(C)c1ccc(-c2noc(CCC(N)=O)n2)cc1 | - | - | 86 | - | - | -
O=C(NC1CC2CCC1C2)C1CCN(S(=O)(=O)c2ccc(-c3nn[nH]n3)cc2)CC1 (centres undefined) | - | - | - | 30.9 | - | -
CCN(Cc1ccccc1)C(=O)CCc1nc(-c2ccc(C)cc2)no1 | - | - | - | - | - | -
CCCCc1cc(O)c(CCCC)c(O)c1 | - | - | - | - | - | -3.7
CN(C)c1ccc(-c2c3cc(O)c(=O)cc-3oc3cc(O)c(O)cc23)cc1 | . | 103 | . | . | . | .
COCCCN1C(=O)c2[nH]nc(-c3ccccc3O)c2C1c1cccc(Cl)c1 (centres undefined) | - | - | - | - | - | -3
COc1ccc(-c2n[nH]c3c2C(c2ccc(OC)c(OC)c2)N(c2ccccc2)C3=O)cc1 (centres undefined) | - | . | . | . | - | -3
O=c1[nH]c(SCc2ccccc2)nc2ccccc12 | . | - | . | . | . | .
O=C(NCc1ccc(Cl)cc1Cl)C(=O)NC1CCCC1 | . | 60.8 | . | . | . | .
COc1cc(C(=O)Nc2cccc(-c3nc4ncccc4o3)c2C)cc(OC)c1OC | - | - | - | 31 | - | -
COc1cccc(-c2nnc(NC(=O)c3ccc(S(=O)(=O)N4CC(C)OC(C)C4)cc3)o2)c1 (centres undefined) | - | - | - | - | - | -4.1
N#Cc1c(-c2ccc(Br)cc2)cc(-c2ccco2)c(C#N)c1N | . | 101 | . | . | . | .
CCN(CC)c1ccc2cc(C(C)=O)c(=O)oc2c1 | - | . | . | . | - | -
CN1C=CC2=C(C#N)C(N)C(C#N)(C#N)C(c3ccccc3)C2C1 (centres undefined) | - | - | - | - | - | -3.66
COc1cc(OC)cc(C(=O)Nc2cccc(-c3nc4ncccc4o3)c2C)c1 | . | - | . | . | . | .
O=C(Nc1ccccc1Cl)c1ccc(S(=O)(=O)N2CCOCC2)cc1 | - | - | - | - | 68 | .
CCOC(=O)c1ccccc1NC(=O)c1sc(NC(=O)c2ccc3c(c2)OCO3)c(C(=O)OCC)c1C | . | - | . | . | . | .
CCNc1nc2c(c(=O)n(Cc3ccccc3)c(=O)n2C)n1Cc1ccccc1 | - | - | - | - | - | -3.5
SMILES | PLK1 PBD inh | HePTP inhibitor | HEK293 NFkB inh | AP complement | PLK1 kinase inh | Pyk2 oligo antag
Cc1cccc(C)c1OCC(=O)Nc1oc(-c2ccccc2)c(-c2ccccc2)c1C#N | - | . | . | . | - | -3.47
COc1ccc(CC(=O)Nc2cccc(-c3nnc(-c4ccco4)o3)c2)cc1 | - | - | . | - | - | -
O=C1c2oc3ccc(F)cc3c(=O)c2C(c2cccc(O)c2)N1CCCN1CCOCC1 (centres undefined) | . | - | - | - | . | .
O=C(Nc1cccc(Br)c1)c1ccc(Cl)c(S(=O)(=O)N2CCOCC2)c1 | - | . | . | . | - | -
O=C(NC(NC(=S)Nc1ccc(Br)cc1)C(Cl)(Cl)Cl)c1ccccc1F (centres undefined) | . | 103.0 | . | . | . | .
Cc1ccc(CNc2cc(-c3nn4c(C)nnc4s3)ccc2C)s1 | - | - | - | - | - | -
CC(=O)Nc1ccccc1Sc1ccccc1 | - | - | - | - | - | -
COC(=O)c1ccc(CN(C)S(=O)(=O)c2ccc(C)cc2)o1 | . | - | - | - | . | -
COc1cc(CC(NC(C)=O)C(=O)NC2CCN(c3nc(C)cc(C)c3C#N)CC2)cc(OC)c1 (centres undefined) | . | - | 56 | - | . | -
CCCOc1cc(N(CC)CC)ccc1/C=C(/C#N)c1nc2ccc(C)cc2[nH]1 | - | . | . | . | - | -
O=C1C2CC=C(Cl)CC2C(=O)N1CNc1ccccc1-c1ccccc1 (centres undefined) | . | - | . | . | . | .
O=C1NN(c2ccc(Cl)cc2)C(=O)/C1=C\c1ccc(-c2cccc(C(=O)O)c2)o1 | . | 103 | . | . | . | .
O=C(CCc1ccccc1)Nc1nnc(-c2ccc3c(c2)CCCC3)o1 | - | - | - | - | - | .
O=S(=O)(NC1CCCCC1)c1ccc(S(=O)(=O)N2CCN3CCCC3C2)cc1 (centres undefined) | - | - | - | - | - | -
O=C(O)CCC(=O)Nc1ccc(-c2nnc(-c3ccco3)o2)cc1 | - | - | - | - | 53 | .
Cc1cc(Br)ccc1NCN1C(=O)S/C(=C/c2ccc3c(c2)OCO3)C1=O | . | - | . | . | . | .
COc1ccc(OC)c(N2C(=O)CC(Cc3ccc(Cl)cc3)C2=O)c1 (centres undefined) | - | . | . | . | - | -
COC(=O)c1sc(NC(=O)c2ccccc2OC)c(C(=O)OC)c1C | . | - | . | . | . | .
CC(C)(C)c1ccc(-c2noc(CCC(=O)NCC3CCCO3)n2)cc1 (centres undefined) | - | . | . | . | - | -
O=C(O)c1cccc(-c2ccc(C=C3C(=O)c4ccccc4C3=O)o2)c1 | . | 98 | . | . | . | .
Cc1ccc(C(=O)NCCn2cc(SCC(=O)Nc3nnc(C)s3)c3ccccc32)cc1 | - | - | - | - | 62 | .
Nc1nonc1-c1nc2ccccc2n1CC(=O)NC1CCCC1 | . | - | - | - | . | -
Cc1ccc(NC(=O)COc2ccc3ccccc3c2)cc1 | . | - | . | . | . | .
Cc1cccc(OCc2nc(C#N)c(N3CC(C)CC(C)C3)o2)c1 (centres undefined) | - | - | - | - | 61 | .
O=C(CCCCCN1C(=O)c2ccccc2C1=O)Nc1ccc(F)c(Cl)c1 | . | - | . | . | . | .
SMILES | PLK1 PBD inh | HePTP inhibitor | HEK293 NFkB inh | AP complement | PLK1 kinase inh | Pyk2 oligo antag
Cc1ccc(C)n1-c1cc(C(=O)O)cc(C(=O)O)c1 | . | 101 | . | . | . | .
O=C1NC(=O)C(=Cc2ccc(Cl)c([N+](=O)[O-])c2)C(=O)N1 | . | 96 | . | . | . | .
Cc1ccccc1C(=O)NNC(=O)C(=O)NCCO | . | - | . | . | . | .
CNC(=O)CCc1nc(-c2ccc(C(C)(C)C)cc2)no1 | - | - | 70 | - | - | -
CC(=O)C1=C(C)NC2=C(C(=O)CC(C)(C)C2)C1c1cccc([N+](=O)[O-])c1 (centres undefined) | . | - | . | . | . | .
CCN(CC)S(=O)(=O)c1cccc(C(=O)Nc2nc3cc4c(cc3s2)OCCO4)c1 | . | - | - | - | . | -3.5
CCNc1nc(N)c(C(=O)c2ccc(Cl)s2)s1 | - | - | - | - | 68 | -
O=C1N=c2ccc(Br)cc2=C1c1sc(NS(=O)(=O)Cc2ccccc2)nc1O | . | - | . | . | . | .
O=C1NC(=O)N(c2ccccc2)C(=O)/C1=C\c1ccc(-c2cccc(C(=O)O)c2)o1 | . | - | . | . | . | .
COC(=O)C[N+]1=Cc2cc(OC)c(OC)cc2CC1(C)C | . | - | . | . | . | .
Cc1nc2ccccc2n1CCC(C)C | . | - | . | . | . | .
CCN(CC)c1ccc(NC(=O)/C=C\c2ccccc2Cl)cc1 | - | 104 | . | . | - | -
FC(F)(F)c1cc(-c2ccccc2)nc(NCc2cccnc2)n1 | - | . | . | . | - | -3.4
